The record followed here is PMC6471013 (Chemistry (Weinheim an Der Bergstrasse, Germany), 2018).

The IC50 is the midpoint of a concentration-inhibition curve.

Each structure is given as a SMILES string. Like-named read-outs stand apart in the source and are kept apart here.

For assay [1], the target named is Recombinant human integrin αvβ3 receptor (Homo sapiens, UniProt P05106+P06756). It counts as binding. The conditions noted are these: competition with biotinylated vitronectin for the isolated αvβ3 receptor. The essentials: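 Test compound competes with biotinylated vitronectin for binding to the αvβ3 receptor. IC50 is the concentration giving 50 % inhibition of vitronectin binding, estimated by curve fitting. Values are mean ± SD of duplicate determinations.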

Assay [2] concerns αvβ3‐expressing human renal cell carcinoma 786‐O cells. Nature of the assay: Cell antiproliferative assay, 96 h, with or without elastase. The assay is classed as cell-based. As to conditions: 786-0, 96 h. In outline: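 786‐O renal carcinoma cells (αvβ3-positive) exposed to test compound for 96 h, with or without 50 nm elastase from human leukocytes. IC50 taken as the concentration giving 50 % inhibition of cell viability. Samples run in triplicate.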

Recombinant human integrin αvβ3 receptor, sequence (P06756 31-992 limits assumed): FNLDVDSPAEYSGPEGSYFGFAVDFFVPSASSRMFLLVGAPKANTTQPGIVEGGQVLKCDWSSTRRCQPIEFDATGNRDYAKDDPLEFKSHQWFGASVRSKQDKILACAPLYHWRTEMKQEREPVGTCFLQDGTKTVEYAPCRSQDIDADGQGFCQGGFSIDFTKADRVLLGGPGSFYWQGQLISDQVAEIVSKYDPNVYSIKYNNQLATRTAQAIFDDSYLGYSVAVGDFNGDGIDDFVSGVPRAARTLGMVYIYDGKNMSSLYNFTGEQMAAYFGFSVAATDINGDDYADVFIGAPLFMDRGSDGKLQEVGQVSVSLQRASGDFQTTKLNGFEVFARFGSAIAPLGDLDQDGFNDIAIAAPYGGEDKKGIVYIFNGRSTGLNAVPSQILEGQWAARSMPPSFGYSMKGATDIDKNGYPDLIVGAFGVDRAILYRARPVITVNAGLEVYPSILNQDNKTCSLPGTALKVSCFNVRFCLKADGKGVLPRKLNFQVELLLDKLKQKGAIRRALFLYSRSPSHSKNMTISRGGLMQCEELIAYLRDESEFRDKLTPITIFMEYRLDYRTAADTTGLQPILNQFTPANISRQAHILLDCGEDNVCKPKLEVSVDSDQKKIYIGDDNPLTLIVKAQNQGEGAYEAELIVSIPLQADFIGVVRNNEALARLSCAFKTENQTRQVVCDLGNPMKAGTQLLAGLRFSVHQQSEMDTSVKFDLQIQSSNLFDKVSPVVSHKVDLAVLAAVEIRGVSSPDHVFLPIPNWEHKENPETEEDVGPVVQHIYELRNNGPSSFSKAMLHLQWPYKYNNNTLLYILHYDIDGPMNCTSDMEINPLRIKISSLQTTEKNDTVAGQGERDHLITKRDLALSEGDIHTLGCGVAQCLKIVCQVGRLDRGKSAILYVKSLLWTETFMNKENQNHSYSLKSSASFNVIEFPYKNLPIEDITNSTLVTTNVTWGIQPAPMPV
Recombinant human integrin αvβ3 receptor, sequence (P05106 27-718 limits assumed): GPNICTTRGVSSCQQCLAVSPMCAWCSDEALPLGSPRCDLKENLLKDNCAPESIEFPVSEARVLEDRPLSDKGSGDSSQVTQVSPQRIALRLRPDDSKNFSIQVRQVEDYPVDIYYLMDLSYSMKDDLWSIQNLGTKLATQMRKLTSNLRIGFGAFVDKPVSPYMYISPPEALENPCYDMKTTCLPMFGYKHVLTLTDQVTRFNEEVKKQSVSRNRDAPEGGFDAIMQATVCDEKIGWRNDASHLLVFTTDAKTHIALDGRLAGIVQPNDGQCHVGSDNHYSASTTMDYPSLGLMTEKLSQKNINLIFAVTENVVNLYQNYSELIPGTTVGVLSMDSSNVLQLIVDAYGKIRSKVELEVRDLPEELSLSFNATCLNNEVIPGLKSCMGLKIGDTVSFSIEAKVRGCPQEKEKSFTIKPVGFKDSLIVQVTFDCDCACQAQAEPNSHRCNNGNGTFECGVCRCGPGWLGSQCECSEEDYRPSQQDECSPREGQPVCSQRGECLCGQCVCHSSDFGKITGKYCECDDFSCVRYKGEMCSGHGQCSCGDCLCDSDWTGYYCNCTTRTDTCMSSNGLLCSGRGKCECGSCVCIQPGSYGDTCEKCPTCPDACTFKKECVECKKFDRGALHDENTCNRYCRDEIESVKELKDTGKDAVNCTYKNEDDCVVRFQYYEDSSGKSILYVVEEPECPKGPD

With `CN1C(=CC=CC=CC2=[N+](CCCCCC(=O)NCc3ccc(CN4C(=O)[C@@H]5CC(=O)N[C@@H](CCCNC(=N)N)C(=O)NCC(=O)N[C@@H](CC(=O)O)C(=O)NC[C@@H]4C(=O)N5)cc3)c3ccc(S(=O)(=O)[O-])cc3C2(C)C)C(C)(C)c2cc(S(=O)(=O)O)ccc21` [compound 2, cyclo(DKP‐RGD)‐sCy5], the “αvβ3 integrin binding IC50, in words” value in assay [1] is given as “low‐nanomolar”. For the compound `CC(=O)O[C@H]1C(=O)[C@@]2(C)[C@H]([C@H](OC(=O)c3ccccc3)[C@]3(O)C[C@H](OC(=O)[C@H](O)[C@@H](NC(=O)c4ccccc4)c4ccccc4)C(C)=C1C3(C)C)[C@]1(OC(C)=O)CO[C@@H]1C[C@@H]2O` [compound 12, Paclitaxel], the IC50 is 35.8 ± 16.7 nM in assay [2] (read-out: IC50, added elastase NO) and 29.5 ± 7.6 nM in assay [2] (read-out: IC50, added elastase YES).

Regarding `N=C(N)NCCC[C@@H]1NC(=O)C[C@@H]2NC(=O)[C@@H](CNC(=O)[C@H](CC(=O)O)NC(=O)CCNC1=O)N(Cc1ccccc1)C2=O` [compound 3, cyclo(DKP‐RβAD)], the “αvβ3 integrin binding IC50, in words” value in assay [1] is reported as “micromolar”.
